Most compounds without a hit are left out; they make up all but 1.7% or so of the library.
CAL PDZ FP-1: inhibitors of human CAL PDZ peptide binding | Q9HD26 | purified CAL PDZ, TMR-peptide fluorescence polarization, 1 h | inhibition, % at 20 µM | 330,000 compounds, 0.02% hits | AID 504414;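 active = highest replicate inhibition of at least 40%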
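Read-out basis: mP drop reported as inhibition | Assay system: Tagged CAL PDZ protein CerCALP, purified | Benchmarks: Unlabelled peptide for full inhibition, DMSO wells as neutral | Schedule: 1 h incubation at room temperature before polarization reading | Buffer or medium: Sodium phosphate/NaCl buffer pH 7.4 with TCEP, IgG, Thesit | Doses: Single point, 20 µM | Measured by: Fluorescence polarization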
ARNT TACC3 PPI: ARNT/TACC3 interaction disruption | AlphaScreen His-ARNT PAS-B/GST-TACC3 binding, luminescence; TACC3 fragment carries E629A point mutation | inhibition, % at 9.99 µM | 390,000 compounds, 0.66% hits | AID 623870;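 active = mean inhibition of replicates at least 50% and at least half of replicates each reaching 50%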
CAL PDZ FP-2: blocks peptide binding to the human CAL PDZ domain; inhibition, % at 24.9 µM; Q9HD26; purified CAL PDZ, TMR-peptide fluorescence polarization, 1 h; 300,000 compounds, 0.92% hits;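 active = mean inhibition of at least 30% with at least half of replicates also reaching 30%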
miR122 inh: miR-122 inhibition in Huh7 cells. Huh7 miR-122 Renilla luciferase sensor, 48 h; neutral wells = 0, positive control = 100. activation (reporter increase), % at 12.5 µM. 340,000 compounds, 0.3% hits;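 active = mean replicate activation score at least 90 and every replicate individually at or above 90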;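 also: higher luciferase means less miR-122 activity so hits act as miR-122 inhibitors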
F508del corr: CFTR F508del correction in bronchial cells; CFBE cells, YFP halide quenching; stimulated with forskolin plus potentiator P3; % fluorescence drop versus neutral controls; 350,000 compounds, 0.36% hits; activity (quench increase), % at 7.58 µM;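 active = mean added fluorescence quench of at least 8% versus neutral control, with both replicates also reaching 8%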;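 also: cells transiently co-express mutant CFTR-F508del with the halide-sensitive YFP; corrector assay measuring rescue of mutant channel to the surface after 24 h compound exposure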
PGC1a acetyl inh: PGC1a acetylation modulation, inhibitor mode; U2OS PGC1a acetylation, AlphaScreen anti-acetyl-lysine; with virally co-expressed GCN5 acetyltransferase; inhibition, % at 15.6 µM; 350,000 compounds, 0.17% hits;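 active = every replicate shows inhibition of at least 40%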
ARNT Alpha ctr-1: interferes with AlphaScreen signal, flagging false ARNT-TACC3 hits. AID 651705. AC50, µM (doses to about 68 µM). His-ARNT PASB-GST AlphaScreen artifact counter-screen, luminescence. 1,200 compounds, 50% hits. shares compounds with ARNT TACC3 PPI;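 active = every separate test run was called active for a drop in luminescence, with AC50 within twice the top valid dose, actives reach about 71 µM in these data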
ARNT Alpha ctr-2: produces AlphaScreen artifacts in ARNT-TACC3 counter-screen | shares compounds with ARNT TACC3 PPI | Dual-tagged His-ARNT PASB-GST AlphaScreen artifact counter-screen | AC50, µM | 45 compounds, 70% hits | AID 720564;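 active = luminescence drop, with half-maximal potency fitted within twice the sample's top valid dose, cut at about 70 µM in these data; inactive = the rest, including signal moving the wrong way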
Of the large screens only hits and unclear results are named; the others gave an inactive call (follow-up assays come after a bar, where shown).

N#CC1(c2ccccc2)CCN(Cc2ccc(O)c3ncccc23)CC1	none (no result: CAL PDZ FP-1, ARNT TACC3 PPI, CAL PDZ FP-2, miR122 inh, F508del corr, PGC1a acetyl inh) | ARNT Alpha ctr-1 5.9µM
CC1CN(c2ccc([N+](=O)[O-])c3cccnc23)CC(C)N1 (centres undefined)	ARNT TACC3 PPI 59 (no result: F508del corr) | ARNT Alpha ctr-1 inactive
Oc1cccc2cccnc12	none (no result: CAL PDZ FP-1, ARNT TACC3 PPI, CAL PDZ FP-2)
O=C(Cc1cccnc1)N1CCCCN2[C@H](CO)[C@@H](c3ccc(C#CC4CC4)cc3)[C@H]2C1	none (no result: CAL PDZ FP-1, ARNT TACC3 PPI, CAL PDZ FP-2)
O=C(Nc1ccc(Cl)cc1)O/N=C(\c1ccccc1)c1ccccn1	ARNT TACC3 PPI 50 (no result: F508del corr) | ARNT Alpha ctr-1 inactive
O=C(N/N=C/c1c(O)n(CCC2=CCCCC2)c(=S)[nH]c1=O)c1ccccc1	none (no result: miR122 inh, F508del corr, PGC1a acetyl inh)
FC(F)(F)c1ccc(CNCCc2c[nH]c3ccccc23)cc1	none
Oc1ccc(CN2CCC3CCCCC3C2)c2cccnc12 (centres undefined)	none (no result: CAL PDZ FP-1, ARNT TACC3 PPI, CAL PDZ FP-2, miR122 inh, F508del corr, PGC1a acetyl inh) | ARNT Alpha ctr-1 3.3µM
O=C(N/N=C/c1c(O)n(CCC2=CCCCC2)c(=O)[nH]c1=O)c1ccccc1	ARNT TACC3 PPI 51 (no result: F508del corr) | ARNT Alpha ctr-1 inactive
Clc1cccc(CNCCc2c[nH]c3ccccc23)c1	ARNT TACC3 PPI 52 (no result: CAL PDZ FP-1, miR122 inh) | ARNT Alpha ctr-1 inactive
N#CC1(c2ccccc2)CCN(C2CC(=O)N(c3cccc(F)c3)C2=O)CC1 (centres undefined)	none
C/C=C/c1ccc([C@@H]2[C@H](CO)N3CCCCN(C(=O)Cc4cccnc4)C[C@@H]23)cc1	none (no result: CAL PDZ FP-1, CAL PDZ FP-2)
COc1cccc(-c2ccc([C@@H]3[C@@H](CO)N4CCCCN(C(=O)Cc5ccncc5)C[C@H]34)cc2)c1	none (no result: CAL PDZ FP-1, CAL PDZ FP-2)
CC=Cc1ccc2n(c1=O)C[C@H]1[C@H](CO)[C@@H](C(=O)O)[C@@H]2N1S(=O)(=O)c1ccccc1F (mixture of isomers)	none (no result: CAL PDZ FP-1, CAL PDZ FP-2, miR122 inh, F508del corr, PGC1a acetyl inh)
CCn1nc(-c2cccnc2)nc2c(=O)n(C)c(=O)nc1-2	none (no result: CAL PDZ FP-1, ARNT TACC3 PPI, CAL PDZ FP-2, miR122 inh, F508del corr, PGC1a acetyl inh) | ARNT Alpha ctr-2 inactive
